Measured values reported in ChEMBL document CHEMBL5303300, “EUbOPEN Chemogenomics Library - Multiplex” (2023).
Values joined by “and” are separate entries in the source; they are usually repeats but may differ in a detail not shown here. Equal entries are not always repeated.

Test system: HEK-293T
Assay: Multiplex assay against HEK293T
Type: toxicity, cell-based
Conditions: human, number of replicates 2
Procedure, shortened: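 On a CQ1 microscope at 37°C and 5% CO2, live cells were imaged after compound addition. They had been stained at seeding with Hoechst33342, BioTracker Green Microtubule Cytoskeleton Dye, MitoTracker Red and Annexin V Alexa Fluor 680. CellPathfinder machine-learning gating assigned cells to Hoechst high-intensity objects or normal cells, normal cells to healthy, pyknosed or fragmented nuclei, and pyknosed cells to mitotic or apoptotic. Tubulin, mitochondrial-mass and membrane-permeability phenotypes are per cents of healthy-nucleus cells.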

[1] = 12 h, 1 µM, compound concentration 1 uM
[2] = 12 h, 10 µM, compound concentration 10 uM
[3] = 24 h, 1 µM, compound concentration 1 uM
[4] = 24 h, 10 µM, compound concentration 10 uM
[5] = 48 h, 1 µM, compound concentration 1 uM
[6] = 48 h, 10 µM, compound concentration 10 uM

CN1CCc2cc(Nc3ncc(C(F)(F)F)c(NCc4cc[nH]n4)n3)ccc2C1
Population Apoptotic (%) [1]: 85% and 72% | Population Fragmented Nuclei (%) [1]: 4% and 3% | Population Healthy Nuclei (%) [1]: 77% and 78% | Population Hoechst High Intensity Objects (%) [1]: 14% and 11% | Population Membrane Permeable-Phenotype (%) [1]: 1% | Population Mitochondria Different-Phenotype (%) [1]: 41% and 47% | Population Mitotic Cells (%) [1]: 14% and 27% | Population Normal (%) [1]: 85% and 88% | Population Pyknosed Nuclei (%) [1]: 17% | Population Tubulin-Different-Phenotype (%) [1]: 35% and 44% | Total Cell Count [1]: 280 and 291 | Population Apoptotic (%) [2]: 64% and 85% | Population Fragmented Nuclei (%) [2]: 5% | Population Healthy Nuclei (%) [2]: 89% | Population Hoechst High Intensity Objects (%) [2]: 10% and 13% | Population Membrane Permeable-Phenotype (%) [2]: 0% | Population Mitochondria Different-Phenotype (%) [2]: 38% and 43% | Population Mitotic Cells (%) [2]: 35% and 14% | Population Normal (%) [2]: 89% and 86% | Population Pyknosed Nuclei (%) [2]: 5% | Population Tubulin-Different-Phenotype (%) [2]: 66% and 70% | Total Cell Count [2]: 377 and 312 | Population Apoptotic (%) [3]: 83% and 72% | Population Fragmented Nuclei (%) [3]: 4% and 5% | Population Healthy Nuclei (%) [3]: 81% and 73% | Population Hoechst High Intensity Objects (%) [3]: 20% and 13% | Population Membrane Permeable-Phenotype (%) [3]: 0% | Population Mitochondria Different-Phenotype (%) [3]: 37% and 43% | Population Mitotic Cells (%) [3]: 16% and 27% | Population Normal (%) [3]: 79% and 86% | Population Pyknosed Nuclei (%) [3]: 14% and 20% | Population Tubulin-Different-Phenotype (%) [3]: 38% and 42% | Total Cell Count [3]: 267 and 261 | Population Apoptotic (%) [4]: 63% and 80% | Population Fragmented Nuclei (%) [4]: 5% and 4% | Population Healthy Nuclei (%) [4]: 87% | Population Hoechst High Intensity Objects (%) [4]: 11% and 13% | Population Membrane Permeable-Phenotype (%) [4]: 1% and 0% | Population Mitochondria Different-Phenotype (%) [4]: 58% and 60% | Population Mitotic Cells (%) [4]: 36% and 20% | Population Normal (%) [4]: 88% and 86% | Population Pyknosed Nuclei (%) [4]: 7% and 8% | Population Tubulin-Different-Phenotype (%) [4]: 73% and 71% | Total Cell Count [4]: 315 and 284 | Population Apoptotic (%) [5]: 80% and 72% | Population Fragmented Nuclei (%) [5]: 7% and 5% | Population Healthy Nuclei (%) [5]: 79% | Population Hoechst High Intensity Objects (%) [5]: 16% and 14% | Population Membrane Permeable-Phenotype (%) [5]: 1% | Population Mitochondria Different-Phenotype (%) [5]: 40% and 36% | Population Mitotic Cells (%) [5]: 19% and 27% | Population Normal (%) [5]: 83% and 85% | Population Pyknosed Nuclei (%) [5]: 13% and 15% | Population Tubulin-Different-Phenotype (%) [5]: 36% | Total Cell Count [5]: 285 and 307 | Population Apoptotic (%) [6]: 46% and 75% | Population Fragmented Nuclei (%) [6]: 3% and 4% | Population Healthy Nuclei (%) [6]: 84% and 82% | Population Hoechst High Intensity Objects (%) [6]: 14% and 18% | Population Membrane Permeable-Phenotype (%) [6]: 0% and 1% | Population Mitochondria Different-Phenotype (%) [6]: 65% and 67% | Population Mitotic Cells (%) [6]: 53% and 25% | Population Normal (%) [6]: 85% and 81% | Population Pyknosed Nuclei (%) [6]: 11% and 12% | Population Tubulin-Different-Phenotype (%) [6]: 71% and 72% | Total Cell Count [6]: 303 and 280

CSc1cc2c(cc1C(F)(F)F)N(C(=O)Nc1cccnc1)CC2
Population Apoptotic (%) [1]: 48% and 46% | Population Fragmented Nuclei (%) [1]: 2% and 3% | Population Healthy Nuclei (%) [1]: 87% and 85% | Population Hoechst High Intensity Objects (%) [1]: 4% and 5% | Population Membrane Permeable-Phenotype (%) [1]: 4% and 3% | Population Mitochondria Different-Phenotype (%) [1]: 9% and 18% | Population Mitotic Cells (%) [1]: 51% and 53% | Population Normal (%) [1]: 95% and 94% | Population Pyknosed Nuclei (%) [1]: 10% | Population Tubulin-Different-Phenotype (%) [1]: 41% and 47% | Total Cell Count [1]: 690 and 549 | Population Apoptotic (%) [2]: 51% and 43% | Population Fragmented Nuclei (%) [2]: 5% and 2% | Population Healthy Nuclei (%) [2]: 84% | Population Hoechst High Intensity Objects (%) [2]: 5% | Population Membrane Permeable-Phenotype (%) [2]: 3% | Population Mitochondria Different-Phenotype (%) [2]: 5% and 14% | Population Mitotic Cells (%) [2]: 48% and 56% | Population Normal (%) [2]: 94% | Population Pyknosed Nuclei (%) [2]: 9% and 12% | Population Tubulin-Different-Phenotype (%) [2]: 39% | Total Cell Count [2]: 679 and 494 | Population Apoptotic (%) [3]: 25% and 42% | Population Fragmented Nuclei (%) [3]: 5% and 4% | Population Healthy Nuclei (%) [3]: 88% and 87% | Population Hoechst High Intensity Objects (%) [3]: 6% and 5% | Population Membrane Permeable-Phenotype (%) [3]: 2% | Population Mitochondria Different-Phenotype (%) [3]: 3% and 6% | Population Mitotic Cells (%) [3]: 74% and 57% | Population Normal (%) [3]: 93% and 94% | Population Pyknosed Nuclei (%) [3]: 5% and 8% | Population Tubulin-Different-Phenotype (%) [3]: 27% and 31% | Total Cell Count [3]: 1189 and 774 | Population Apoptotic (%) [4]: 20% and 36% | Population Fragmented Nuclei (%) [4]: 10% and 6% | Population Healthy Nuclei (%) [4]: 85% and 87% | Population Hoechst High Intensity Objects (%) [4]: 5% and 7% | Population Membrane Permeable-Phenotype (%) [4]: 3% and 2% | Population Mitochondria Different-Phenotype (%) [4]: 2% and 5% | Population Mitotic Cells (%) [4]: 79% and 63% | Population Normal (%) [4]: 94% and 92% | Population Pyknosed Nuclei (%) [4]: 4% and 6% | Population Tubulin-Different-Phenotype (%) [4]: 26% and 21% | Total Cell Count [4]: 1164 and 681 | Population Apoptotic (%) [5]: 5% and 7% | Population Fragmented Nuclei (%) [5]: 14% and 9% | Population Healthy Nuclei (%) [5]: 83% and 88% | Population Hoechst High Intensity Objects (%) [5]: 9% and 10% | Population Membrane Permeable-Phenotype (%) [5]: 6% and 4% | Population Mitochondria Different-Phenotype (%) [5]: 0% | Population Mitotic Cells (%) [5]: 94% and 92% | Population Normal (%) [5]: 90% and 89% | Population Pyknosed Nuclei (%) [5]: 2% | Population Tubulin-Different-Phenotype (%) [5]: 14% and 17% | Total Cell Count [5]: 2977 and 1800 | Population Apoptotic (%) [6]: 5% and 6% | Population Fragmented Nuclei (%) [6]: 20% and 12% | Population Healthy Nuclei (%) [6]: 77% and 84% | Population Hoechst High Intensity Objects (%) [6]: 9% and 7% | Population Membrane Permeable-Phenotype (%) [6]: 7% and 6% | Population Mitochondria Different-Phenotype (%) [6]: 0% and 1% | Population Mitotic Cells (%) [6]: 94% and 93% | Population Normal (%) [6]: 90% and 92% | Population Pyknosed Nuclei (%) [6]: 1% and 2% | Population Tubulin-Different-Phenotype (%) [6]: 11% and 13% | Total Cell Count [6]: 2869 and 1725
